According to ChEMBL document CHEMBL4385599, “Neutral sphingomyelinase 2 inhibitors based on the 4-(1H-imidazol-2-yl)-2,6-dialkoxyphenol scaffold” (Eur J Med Chem, 2019):

What was measured:
[1] = Metabolic stability in mouse liver microsomes assessed as parent compound remaining at 5 uM in presence of NADPH regenerating system measured after 1 hr by LC/MS/MS method; assay type: ADME, Microsome
[2] = Metabolic stability in human liver microsomes assessed as parent compound remaining in presence of UDPGA at 5 uM measured after 1 hr by LC/MS/MS method; assay type: ADME, Microsome
Procedure, shortened: (§1)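 Glucuronidation: compound in 50 mM Tris-HCl pH 7.5 with microsomes 0.5 mg/mL, 8 mM MgCl2, 25 μg/mL alamethicin, preincubated at 37 °C; started with UDPGA 2 mM final, triplicate; 60 min; quenched with cold acetonitrile plus internal standard; parent remaining by LC/MS/MS; cofactor-free controls.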

[3] = Ratio of drug level in brain to plasma in CD-1 mouse at 10 mg/kg, po measured after 2 hrs by UPLC and LC-MS/MS analysis; assay type: ADME, organism-based
Procedure, shortened: (§2)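 Male CD-1 mice (25–30 g), single oral gavage 10 mg/kg in 5% DMSO, 5% polysorbate 80, 90% saline; 3 mice per time point, sacrificed at 0.5 and 2 h. Cardiac blood into heparin, plasma by centrifugation; brains flash frozen. Acetonitrile extraction with losartan internal standard; quantified by UPLC–LC-MS/MS against calibration curves in naïve plasma/brain matrix.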

[4] = Metabolic stability in mouse liver microsomes assessed as parent compound remaining in presence of UDPGA at 5 uM measured after 1 hr by LC/MS/MS method; assay type: ADME, Microsome; procedure, shortened: as §1
[5] = Ratio of drug level of test compound to drug level of DPTIP in CD-1 mouse plasma at 10 mg/kg, po measured after 2 hrs by UPLC and LC-MS/MS analysis; assay type: ADME, organism-based; conditions: in vivo; procedure, shortened: as §2
Homo sapiens [6] = species on record: Homo sapiens; assay: Selectivity index, ratio of IC50 for alkaline phosphatase (unknown origin) to IC50 for Inhibition of human recombinant nSMase expressed in HEK293 cells; assay type: cell-based
[7] = Ratio of drug level of test compound to drug level of DPTIP in CD-1 mouse plasma at 10 mg/kg, po measured after 0.5 hrs by UPLC and LC-MS/MS analysis; assay type: ADME, organism-based; conditions: in vivo; procedure, shortened: as §2
[8] = Drug metabolism in CD-1 mouse assessed as (2S,3S,4S,5R,6S)-6-(4-(4,5-diisopropyl-1H-imidazol-2-yl)-2,6-dimethoxyphenoxy)-3,4,5-trihydroxytetrahydro-2H-pyran-2-carboxylic acid at 10 mg/kg, po measured after 2 hrs by UPLC and LC-MS/MS analysis; assay type: ADME, organism-based; conditions: in vivo
[9] = Ratio of drug level of test compound to drug level of DPTIP in CD-1 mouse brain at 10 mg/kg, po measured after 2 hrs by UPLC and LC-MS/MS analysis; assay type: ADME, organism-based; conditions: in vivo; procedure, shortened: as §2
[10] = Selectivity index, ratio of IC50 for horseradish peroxidase to IC50 for Inhibition of human recombinant nSMase expressed in HEK293 cells; assay type: cell-based
Homo sapiens [11] = species on record: Homo sapiens; assay: Selectivity index, ratio of IC50 for choline oxidase (unknown origin) to IC50 for Inhibition of human recombinant nSMase expressed in HEK293 cells; assay type: cell-based
[12] = Metabolic stability in human liver microsomes assessed as parent compound remaining at 5 uM in presence of NADPH regenerating system measured after 1 hr by LC/MS/MS method; assay type: ADME, Microsome
[13] = target: T1, Sphingomyelin phosphodiesterase 3 (Homo sapiens, UniProt Q9NY59); assay: Inhibition of human recombinant nSMase expressed in HEK293 cells using sphingomyelin as substrate by alkaline phosphatase, choline oxidase and horseradish peroxidase dependent H2O2 detection based fluorescence coupled assay
T1 sequence (Q9NY59 whole entry): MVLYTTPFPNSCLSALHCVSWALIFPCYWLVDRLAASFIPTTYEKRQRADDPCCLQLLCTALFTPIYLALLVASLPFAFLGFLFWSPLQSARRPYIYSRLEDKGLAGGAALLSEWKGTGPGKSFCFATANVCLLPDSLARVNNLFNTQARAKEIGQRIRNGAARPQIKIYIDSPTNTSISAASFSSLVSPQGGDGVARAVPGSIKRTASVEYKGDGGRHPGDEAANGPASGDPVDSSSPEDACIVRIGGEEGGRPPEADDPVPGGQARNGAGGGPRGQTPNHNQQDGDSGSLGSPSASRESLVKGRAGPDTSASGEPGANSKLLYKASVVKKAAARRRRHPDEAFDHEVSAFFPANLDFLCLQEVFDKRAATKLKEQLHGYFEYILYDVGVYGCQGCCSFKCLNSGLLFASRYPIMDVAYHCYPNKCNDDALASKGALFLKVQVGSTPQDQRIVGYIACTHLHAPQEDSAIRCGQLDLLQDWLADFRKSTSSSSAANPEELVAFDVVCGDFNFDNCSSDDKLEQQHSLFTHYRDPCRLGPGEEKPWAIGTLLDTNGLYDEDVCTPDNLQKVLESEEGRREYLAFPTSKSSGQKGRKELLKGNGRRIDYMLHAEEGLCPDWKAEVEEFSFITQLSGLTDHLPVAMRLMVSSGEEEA
Procedure, shortened: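 Fluorescence-based coupled assay with human recombinant nSMase2, alkaline phosphatase and choline oxidase; IC50 values are mean ± SD of at least three experiments.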

- Stability [1]: 82%
- Stability [2]: 32%
- BPR [3]: 9%
- Stability [4]: 14%
- Ratio [5]: 6
- Ratio [7]: 3
- Drug metabolism [8]: Metabolite_Detected
- Ratio [9]: 3
- Stability [12]: > 95%
- IC50 [13]: 90 nM
SMILES: COc1cc(-c2nc(C(C)C)c(C(C)C)[nH]2)cc(OC)c1O
- Ratio IC50 (Homo sapiens [6]): > 5
- Ratio IC50 [10]: > 5
- Ratio IC50 (Homo sapiens [11]): > 5
